Laboratory results published in paper PMC7442746 (ACS chemical biology, 2020).

Experiments:
[1] = target: T1, recombinant human HDAC10 (TwinStrep-HDAC10 fusion protein) (Homo sapiens, UniProt Q969S8); assay: Differential scanning fluorimetry; format: binding; conditions: protein 3 μM, inhibitor 6 μM; for melting temperature (Tm) of TwinStrep-HDAC10 with inhibitor: Tm 65.90 °C with 0.6% DMSO, n = 2
T1 sequence (Q969S8 1-669): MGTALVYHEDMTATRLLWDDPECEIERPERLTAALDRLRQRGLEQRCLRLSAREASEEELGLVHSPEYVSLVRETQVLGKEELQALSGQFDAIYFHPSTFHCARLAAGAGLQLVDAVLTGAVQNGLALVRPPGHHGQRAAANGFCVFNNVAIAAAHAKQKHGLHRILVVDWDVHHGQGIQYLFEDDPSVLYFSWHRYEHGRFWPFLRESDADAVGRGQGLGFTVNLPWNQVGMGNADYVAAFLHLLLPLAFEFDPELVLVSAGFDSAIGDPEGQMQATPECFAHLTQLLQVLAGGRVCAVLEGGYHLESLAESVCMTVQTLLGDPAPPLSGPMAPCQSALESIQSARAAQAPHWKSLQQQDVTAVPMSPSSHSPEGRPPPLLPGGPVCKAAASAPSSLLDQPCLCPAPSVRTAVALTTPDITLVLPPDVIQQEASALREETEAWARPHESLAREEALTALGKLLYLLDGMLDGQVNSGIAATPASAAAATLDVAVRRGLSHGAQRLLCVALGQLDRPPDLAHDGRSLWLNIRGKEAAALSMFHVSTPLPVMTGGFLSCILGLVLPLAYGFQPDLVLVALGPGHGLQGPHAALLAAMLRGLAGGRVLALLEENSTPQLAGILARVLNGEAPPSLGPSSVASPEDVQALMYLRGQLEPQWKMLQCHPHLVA
Method in brief: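 Nano-DSF on recombinant human HDAC10 with an N-terminal TwinStrep tag. Protein at 3 μM and test compound at 6 μM (protein:inhibitor 1:2). Controls were protein alone and protein with DMSO, each run once. Compound runs were done twice and Tm reported as the mean of the two. Thermal shift was taken as the Tm change from the DMSO control.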

HDAC10 over HDAC6 = conditions: cited from earlier work
human HDAC10 = conditions: oxa analogue weaker than Tubastatin A; cited from earlier work

| Structure (SMILES) | melting temperature (Tm) of TwinStrep-HDAC10 with inhibitor [1] [°C] | selectivity for inhibition of HDAC10 compared to HDAC6 (HDAC10 over HDAC6) [fold] | thermal shift ([1]; relative to DMSO control) [°C] | difference in HDAC10 binding affinity between Tubastatin A and its oxa analogue (human HDAC10) [fold] |
| --- | --- | --- | --- | --- |
| CN1CCc2c(c3ccccc3n2Cc2ccc(C(=O)NO)cc2)C1 [Tubastatin A, reference compound] | 72.94 ± 0.08 | ~8 | – | – |
| O=C(NO)c1ccc(Cn2c3c(c4ccccc42)COCC3)cc1 [oxa-Tubastatin A] | 67.27 ± 0.01 | – | 1.37 | 52 |
